Experimental data reported in ChEMBL document CHEMBL4312019, “Design, synthesis, and evaluation of compounds capable of reducing Pseudomonas aeruginosa virulence” (Eur J Med Chem, 2020).
The source made the active and inactive calls. The rule behind the calls is not given here.

Experiments:
[1] = molecular target: T1, Transcriptional regulator MvfR (Pseudomonas aeruginosa PA14) (UniProt A0A072ZLE6); assay: Inhibition of Pseudomonas aeruginosa PAO1 PqsR assessed as increase in pyocyanin production level at 10 uM measured after 10 mins by spectrometry based analysis relative to control
T1 sequence (whole entry): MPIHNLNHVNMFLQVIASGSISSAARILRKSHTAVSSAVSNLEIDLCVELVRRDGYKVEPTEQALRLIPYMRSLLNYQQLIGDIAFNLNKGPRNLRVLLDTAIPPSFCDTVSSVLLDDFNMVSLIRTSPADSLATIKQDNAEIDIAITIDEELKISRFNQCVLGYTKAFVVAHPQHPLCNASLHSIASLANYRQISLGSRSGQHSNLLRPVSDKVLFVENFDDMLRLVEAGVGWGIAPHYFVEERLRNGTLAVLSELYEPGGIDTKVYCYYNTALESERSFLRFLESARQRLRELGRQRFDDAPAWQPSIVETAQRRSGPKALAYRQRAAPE
How it was run: (§1)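 PAO1 cultured with or without 10 µM compound. Pyocyanin quantified by a spectrometry-based method and expressed as percent of vehicle-treated control. Mean ± SEM of at least 32 replicates.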

Pseudomonas aeruginosa [2] = assay: Inhibition of biofilm formation in Pseudomonas aeruginosa PAO1 at 10 uM incubated for 10 hrs by crystal violet staining based microtiter plate method relative to control; format: functional; conditions: PAO1, 10 h
How it was run: (§2)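 PAO1 or PA14 grown at 37 °C with 10 µM compound or vehicle. Expressed as percent biofilm biomass versus vehicle-treated control; mean ± SEM.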

Pseudomonas aeruginosa [3] = assay: Inhibition of biofilm formation in Pseudomonas aeruginosa PA14 at 10 uM incubated for 10 hrs by crystal violet staining based microtiter plate method relative to control; format: functional; conditions: PA14, 10 h; how it was run: as §2
[4] = molecular target: Voltage-gated inwardly rectifying potassium channel KCNH2 (Homo sapiens, UniProt Q12809); assay: Inhibition of human ERG
[5] = Inhibition of quorum sensing system in Pseudomonas aeruginosa assessed as reduction of rhamnolipids level at 10 uM measured after 24 hrs by methylene-blue based assay relative to control
How it was run: (§3)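 P. aeruginosa grown 24 h with or without 10 µM compound. Rhamnolipids quantified by methylene-blue assay against a six-point standard curve of commercial rhamnolipids.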

Pseudomonas aeruginosa [6] = assay: Inhibition of biofilm formation in Pseudomonas aeruginosa PAO1 at 10 uM incubated for 10 hrs by crystal violet staining based microtiter plate method; format: functional, organism-based; how it was run: as §2
Pseudomonas aeruginosa [7] = assay: Inhibition of biofilm formation in Pseudomonas aeruginosa PA14 at 10 uM incubated for 10 hrs by crystal violet staining based microtiter plate method; format: functional, organism-based; how it was run: as §2
[8] = molecular target: T1, Transcriptional regulator MvfR (Pseudomonas aeruginosa PA14); assay: Inhibition of Pseudomonas aeruginosa PAO1 PqsR assessed as reduction in pyocyanin production level at 10 uM measured after 10 mins by spectrometry based analysis; how it was run: as §1
Pseudomonas aeruginosa [9] = assay: Inhibition of pyoverdin production in Pseudomonas aeruginosa at 10 uM relative to control; format: functional
Pseudomonas aeruginosa [10] = assay: Inhibition of pyocyanin production in Pseudomonas aeruginosa at 1 uM relative to control; format: functional
Pseudomonas aeruginosa [11] = assay: Inhibition of pyocyanin production in Pseudomonas aeruginosa at 100 uM relative to control; format: functional
[12] = molecular target: Transcriptional activator protein LasR (Pseudomonas aeruginosa (strain ATCC 15692 / PAO1 / 1C / PRS 101 / LMG12228)) (UniProt P25084); assay: Inhibition of Pseudomonas aeruginosa PAO1 LasR transfected with lasB-GFP at 10 uM measured after 12 hrs by fluorescence based microtiter plate reader method
How it was run: (§4)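 GFP reporter strains (PqsR: PA14 pAW1::GFP; LasR: PAO1 lasB::GFP) grown 12 h in LB broth with 5% BSA, with or without 10 µM compound.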

[13] = molecular target: T1, Transcriptional regulator MvfR (Pseudomonas aeruginosa PA14); assay: Inhibition of Pseudomonas aeruginosa PA14 PqsR transfected with pAW1-GFP at 10 uM measured after 12 hrs by fluorescence based microtiter plate reader method; how it was run: as §4
[14] = Inhibition of quorum sensing system in Pseudomonas aeruginosa assessed as reduction of rhamnolipids level at 10 uM measured after 24 hrs by methylene-blue based assay; how it was run: as §3
Pseudomonas aeruginosa [15] = assay: Inhibition of pyocyanin production in Pseudomonas aeruginosa at 50 uM relative to control; format: functional
Pseudomonas aeruginosa [16] = assay: Inhibition of biofilm formation in Pseudomonas aeruginosa at 50 uM relative to control; format: functional
[17] = molecular target: T1, Transcriptional regulator MvfR (Pseudomonas aeruginosa PA14); assay: Inhibition of Pseudomonas aeruginosa PqsR at 5 uM relative to control

Voltage-gated inwardly rectifying potassium channel KCNH2, sequence (Q12809 whole entry): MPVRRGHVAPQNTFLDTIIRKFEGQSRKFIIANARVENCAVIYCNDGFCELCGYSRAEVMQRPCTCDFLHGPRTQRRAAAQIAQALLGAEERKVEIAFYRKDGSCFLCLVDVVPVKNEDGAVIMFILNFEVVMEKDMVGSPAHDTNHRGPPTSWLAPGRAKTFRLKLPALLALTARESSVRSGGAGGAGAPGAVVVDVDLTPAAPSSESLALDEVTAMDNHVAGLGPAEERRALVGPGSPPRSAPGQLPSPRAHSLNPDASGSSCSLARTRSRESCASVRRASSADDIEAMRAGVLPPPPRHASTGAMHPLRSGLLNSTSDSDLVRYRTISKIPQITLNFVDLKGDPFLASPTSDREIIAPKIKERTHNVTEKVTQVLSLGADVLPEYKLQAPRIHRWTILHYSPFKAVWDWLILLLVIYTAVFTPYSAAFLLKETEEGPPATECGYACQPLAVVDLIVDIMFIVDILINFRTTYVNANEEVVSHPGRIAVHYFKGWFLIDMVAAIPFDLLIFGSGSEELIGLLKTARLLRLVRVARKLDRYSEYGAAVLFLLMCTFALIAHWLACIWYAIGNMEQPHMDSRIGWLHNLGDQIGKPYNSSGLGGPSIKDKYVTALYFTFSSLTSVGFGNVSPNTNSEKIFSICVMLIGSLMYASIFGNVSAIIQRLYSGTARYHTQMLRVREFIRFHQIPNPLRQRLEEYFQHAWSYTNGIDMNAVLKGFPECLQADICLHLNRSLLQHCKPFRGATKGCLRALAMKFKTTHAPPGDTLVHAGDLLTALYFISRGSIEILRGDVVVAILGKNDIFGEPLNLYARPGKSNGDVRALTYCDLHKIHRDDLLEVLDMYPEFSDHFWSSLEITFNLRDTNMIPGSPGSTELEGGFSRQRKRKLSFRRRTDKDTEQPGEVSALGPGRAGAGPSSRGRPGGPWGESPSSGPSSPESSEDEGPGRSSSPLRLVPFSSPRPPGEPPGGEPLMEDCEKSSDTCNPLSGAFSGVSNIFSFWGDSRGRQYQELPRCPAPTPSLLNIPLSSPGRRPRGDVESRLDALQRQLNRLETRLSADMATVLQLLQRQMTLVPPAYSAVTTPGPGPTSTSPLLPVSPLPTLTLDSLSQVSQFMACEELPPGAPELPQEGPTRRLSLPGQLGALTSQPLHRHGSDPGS
Transcriptional activator protein LasR (Pseudomonas aeruginosa (strain ATCC 15692 / PAO1 / 1C / PRS 101 / LMG12228)), sequence (P25084 whole entry): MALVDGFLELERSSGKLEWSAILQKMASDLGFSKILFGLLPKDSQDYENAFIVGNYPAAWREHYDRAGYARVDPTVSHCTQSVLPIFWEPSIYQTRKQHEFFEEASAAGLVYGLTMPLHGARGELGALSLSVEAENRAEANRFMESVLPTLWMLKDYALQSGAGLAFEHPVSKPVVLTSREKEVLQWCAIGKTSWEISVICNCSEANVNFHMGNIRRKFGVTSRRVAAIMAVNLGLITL

| Structure (SMILES) | inhibition at 10 µM (Pseudomonas aeruginosa [2]) [%] | inhibition at 10 µM (Pseudomonas aeruginosa [3]) [%] | IC50 [4] [µM] | also measured |
| --- | --- | --- | --- | --- |
| O=C(CCCS(=O)(=O)c1ccccc1)Nc1cc[nH]c(=O)n1 | 40 to 60 | 40 to 60 | 67.8 | inhibition [1]: 20 to 90% |
| O=C(CCCS(=O)(=O)c1ccccc1)NC1CCOC1=O (stereo not drawn) | 40 to 60 | 40 to 60 | 109 | inhibition [5]: 30 to 50% |
| CCCCOc1ccc(Cl)c(OCCCC)c1/N=N/c1c(O)ccc2ccccc12 | – | – | 0.38 | inhibition (Pseudomonas aeruginosa [6]): inactive; inhibition (Pseudomonas aeruginosa [7]): inactive; inhibition [8]: inactive |
| O=C1C=C(Br)/C(=C/Br)O1 | – | – | – | inhibition at 10 µM (Pseudomonas aeruginosa [9]): > 90% |
| O=C(CCCC(=O)c1cccc([N+](=O)[O-])c1)NC1CCCC1 | 40 to 60 | 40 to 60 | 20.4 | inhibition [5]: 30 to 50% |
| O=C(CSc1nc2cc([N+](=O)[O-])ccc2[nH]1)Nc1ccc(Oc2ccccc2)cc1 | – | – | 8.24 | inhibition at 1 µM (Pseudomonas aeruginosa [10]): 95% |
| CCCCCCCCCNC(=O)CC(=O)c1ccccc1 | – | – | – | inhibition at 100 µM (Pseudomonas aeruginosa [11]): 90% |
| O=C(CCNC(=O)c1cccc([N+](=O)[O-])c1)Nc1nc(=O)[nH]cc1F | 40 to 60 | 40 to 60 | 356 | inhibition [12]: inactive; inhibition [1]: 20 to 90%; inhibition [13]: Active |
| CCCCOc1cc(Cl)c(/N=N/c2c(O)ccc3ccccc23)c(OCCCC)c1 | – | – | 0.4 | inhibition (Pseudomonas aeruginosa [6]): inactive; inhibition (Pseudomonas aeruginosa [7]): inactive; inhibition [8]: inactive |
| O=C(CCNC(=O)c1cccc([N+](=O)[O-])c1)NC1CCOC1=O (stereo not drawn) | 40 to 60 | 40 to 60 | 904 | inhibition [5]: 30 to 50% |
| Cc1ccc(N(C)C(=O)c2ccc3c(c2)CC(c2ccc(Cl)cc2)OC3=O)cc1C (stereo not drawn) | 40 to 60 | 40 to 60 | 2.92 | – |
| O=C(CCCS(=O)(=O)c1ccccc1)Nc1nc(=O)[nH]cc1F | 40 to 60 | 40 to 60 | 40.5 | inhibition [12]: inactive; inhibition [1]: 20 to 90%; inhibition [13]: inactive |
| O=C(c1cn(CCCNCc2ccc(Oc3ccc(Cl)cc3)cc2)nn1)N1CCOCC1 | 40 to 60 | 40 to 60 | 0.678 | inhibition [14]: inactive |
| CCCCOc1cc(Cl)cc(OCCCC)c1/N=N/c1c(O)ccc2ccccc12 | – | – | – | inhibition (Pseudomonas aeruginosa [6]): inactive; inhibition (Pseudomonas aeruginosa [7]): inactive; inhibition [8]: inactive |
| O=C(Cc1ccc(Br)cc1)N[C@H]1CCOC1=O | – | – | – | inhibition at 50 µM (Pseudomonas aeruginosa [15]): 10 to 30%; inhibition at 50 µM (Pseudomonas aeruginosa [16]): 40% |
| Cc1ccc(NC(=O)c2ccc3c(c2)CC(c2ccc(Cl)cc2)OC3=O)cc1C (stereo not drawn) | 40 to 60 | 40 to 60 | 6.77 | – |
| CCCCCCCc1[nH]c2ccc([N+](=O)[O-])cc2c(=O)c1CO | 40 to 60 | 40 to 60 | – | inhibition [17]: 100% |
